Assay results as given in article PMC7138392 (Industrial Crops and Products, 2019).

Experiment: Cytotoxicity in MDCK cells
Format: cell-based, Canine
Details: dog
In short: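 MDCK cells (1 × 10^5/well) grown 24 h at 37 °C, 5% CO2, then washed twice with PBS pH 7.20. Exposed to test compound at 100 to 3.12 μM in p-MEM for 72 h at 37 °C, 5% CO2. Fixed, stained with 0.40% crystal violet in methanol, A490 read. Viability expressed relative to untreated cell control; CC50 by regression. Triplicate.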

## CCC(CC)O[C@@H]1C=C(C(=O)O)C[C@H](N)[C@H]1NC(C)=O [OC, Oseltamivir carboxylate]
  CC50 at 72 h: > 100 µM
